Experimental findings from ChEMBL document CHEMBL1949667, “Development of small-molecule probes that selectively kill cells induced to express mutant RAS” (Bioorg Med Chem Lett, 2012) are described below.

A short description of data set [1]: Cytotoxicity against human BJeH-LT cells after 48 hrs by alamar blue assay. The class given is cell-based. An outline of the steps: (§1)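 Cells grown in DMEM/M199 with heat-inactivated FBS at 37°C, 5% CO2, ≤20 passages. Compounds in DMSO diluted into medium, then 2-fold serial dilutions in medium; 1000 cells/well treated for 48 h. Viability read by adding Alamar Blue (50% in growth medium), incubating 16 h, then fluorescence at 544 excitation/590 emission; concentration-response curves generated.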

Data set [2] in a line: Selectivity ratio of IC50 for human BJeH-LT cells to IC50 for human BJeLR cells. The class given is ADME, cell-based. The settings on record: BJeH-LT cells versus BJeLR cells, read-out: Ratio IC50.
Data set [3] in a line: Cytotoxicity against human BJeLR cells expressing HRAS G12V mutant after 48 hrs by alamar blue assay. The data set is classed as functional, cell-based. In short, it runs like this:
(§2)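 BJ fibroblast lines: BJeLR (hTERT, SV40 large and small T, HRASV12) and DRD (hTERT, SV40 small T, dominant-negative p53, cyclin D1, mutant CDK4, HRASV12), grown in DMEM/M199/heat-inactivated FBS for ≤20 passages. Compounds were taken from DMSO into medium as 2-fold serial dilutions. 1000 cells/well were exposed for 48 h at 37°C, 5% CO2. Alamar Blue was added for 16 h, then fluorescence read at excitation 544, emission 590.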
On the technique in general: The colour change of resazurin is a common sign of viable cells or microbes.

The test system of a further data set is BJ. Put plainly: Cytotoxicity against human BJ cells expressing HRAS G12V mutant with alternative oncogenic constructs after 48 hrs by alamar blue assay. The class given is functional, cell-based. An outline of the steps: as §2
Data set [4] can be described thus: Cytotoxicity against human BJeH cells after 48 hrs by alamar blue assay. The class given is cell-based.
Data set [5] is described as follows: Drug degradation in PBS assessed as racemisation after 48 hrs by HPLC/MS analysis. The class given is physicochemical. The settings on record: buffer.
Data set [6] in a line: Drug degradation in PBS/DMSO assessed as GSH-adduct formation after 1 hr in the presence of GSH and triethylamine. The class given is physicochemical. The settings on record: buffer.
The nature of data set [7]: Aqueous solubility of the compound. The data set is classed as physicochemical.
The test system of another data set is BJeLR. Put plainly: Cytotoxicity against human BJeLR cells up to 20 ug/ml after 48 hrs by alamar blue assay. The class given is functional, cell-based. In short, it runs like this:
as §1

In a further data set the test system is BJeH-LT. Put plainly: Cytotoxicity against human BJeH-LT cells up to 20 ug/ml after 48 hrs by alamar blue assay. The class given is functional, cell-based. An outline of the steps: as §1
A short description of data set [8]: (§3) Selectivity ratio of IC50 for human BJeH cells to IC50 for human BJeLR cells. The class given is ADME, cell-based. The settings on record: BJeH cells versus BJeLR cells, read-out: Ratio IC50.
A short description of data set [9]: as §3. The data set is classed as ADME, cell-based. The settings on record: BJeH cells versus BJeLR cells, read-out: Ratio IC50. This is another data set of the same source.
Another data set relates to MEF. The experiment in a line: Cytotoxicity against MEF expressing K-rasG12D after 48 hrs by CellTiter-Glo assay. The class given is functional, cell-based. The settings on record: Mus musculus. (In general: In ATP-based viability assays light output follows the ATP content of the culture.)

≈ marks a conversion by molar mass, not a printed value. Calls of active or inactive are those of the source. The rule behind the calls is not given here.

Usually IC50 stands for the concentration that inhibits the measured activity by half. A high value points to lower potency. For orientation: solubility means the dissolved amount per volume that the medium holds.

As for `COc1ccc(N(C(=O)CCl)C(C(=O)NCc2ccccc2)c2cccs2)cc1Cl` (racemic), the IC50 in data set [1] was 0.179 µM; in [3], 0.075 µM. The selectivity ratio in data set [2] amounted to 2.4.
`COc1ccc(N(C(=O)CCl)C(C(=O)NCCc2ccccc2)c2ccc(Cl)s2)cc1Cl` (racemic): the values for the IC50 in [1] and in data set [3] were 0.133 µM and 0.061 µM, respectively. Also, the selectivity ratio in data set [2] amounted to 2.2.
Taken in the same sequence, the figures for `COc1ccc(N(C(=O)CCl)C(C(=O)NC2CCCCC2)c2cccs2)cc1Cl` (racemic) were 0.27 µM, 0.113 µM and 2.4.
Take `COc1ccc(N(C(=O)CCl)C(C(=O)NCCc2ccccc2)c2cccs2)cc1Cl` (racemic): the IC50 in [1] came out at 0.578 µM; in the data set with BJ, 0.034 µM; in data set [4], 2.4 µM; in data set [3], 0.025 µM. Besides, the Drug degradation result in [5] was “Not Active”; in [6], “Active”. Besides, in [7] (aqueous, read-out: solubility), the solubility turned out to be 16 µM (≈ 7.64 µg/mL).
Take `O=C(c1n[nH]cc1[N+](=O)[O-])N1CCN(C(c2ccccc2)c2ccccc2)CC1`: the inhibition result with BJeLR and in the data set on BJeH-LT was “inactive” in each case.
On to `Cc1onc(C(=O)N2CCN(C(c3ccncc3)c3ccncc3)CC2)c1[N+](=O)[O-]`, for which the inhibition entry with BJeLR and in the data set on BJeH-LT was “inactive” each time. In data set [7] (buffer), this compound came in with a solubility greater than 500 µM.
With `COc1ccc(N(C(=O)CCl)C(C(=O)NCS(=O)(=O)c2ccc(C)cc2)c2cccs2)cc1Cl` (racemic), the IC50 in data set [1] was 0.208 µM; in [3] it was 0.089 µM. Besides, in data set [7] (aqueous, read-out: solubility), the solubility is less than 1 µM.
As for `Cc1onc(C(=O)N2CCCN(C(c3ccccc3)c3ccccc3)CC2)c1[N+](=O)[O-]`, the values for the IC50 in [1] and in data set [3] were 2.79 µM and 0.773 µM, respectively. The selectivity ratio in data set [2] is 3.6.
Taken in the same sequence, the figures for `COc1cccc(N(C(=O)CCl)C(C(=O)NCCc2ccccc2)c2cccs2)c1` (racemic) were 2.4 µM, 0.17 µM and 14.
For the compound `Cc1onc(C(=O)N2CCN(C(c3ccc(Cl)cc3)c3ccc(Cl)cc3)CC2)c1[N+](=O)[O-]`, the IC50 in data set [1] worked out at 0.272 µM; with BJ it was 0.107 µM; in data set [4], 0.628 µM; in [3] it was 0.071 µM. Besides, the selectivity ratio came to 4 in [8], 4 in data set [9] and 3.9 in [2].
`COc1ccccc1N1CCN(C(=O)c2noc(C)c2[N+](=O)[O-])CC1`: the inhibition result in the data set with BJeLR and in the data set with BJeH-LT was “inactive” each time.
As to `Cc1onc(C(=O)N2CCOCC2)c1[N+](=O)[O-]`, the inhibition result in the data set on BJeLR and with BJeH-LT was “inactive” each time.
`Cc1onc(C(=O)N2CCN(C(c3ccccn3)c3ccccn3)CC2)c1[N+](=O)[O-]`: the inhibition result in the data set with BJeLR and with BJeH-LT was “inactive” throughout. In data set [7] (buffer), the solubility was greater than 500 µM.
As for `COc1ccc(N(C(=O)CCl)C(C(=O)NCCc2ccccc2)C2CCCCC2)cc1Cl` (racemic), the 50% inhibitory concentration (IC50) in [1] is 1.18 µM; in data set [3] it was 0.505 µM. The selectivity ratio in [2] is 2.3.
Consider `COC(=O)c1ccc(C2c3[nH]c4ccccc4c3C[C@@H](C(=O)OC)N2C(=O)CCl)cc1` (stereo partly specified), for which the selectivity ratio in [2] was found to be 8. In data set [3], this compound showed an IC50 of 0.1 µM.
Consider `COc1ccc(C(c2ccc(OC)cc2)N2CCN(C(=O)c3noc(C)c3[N+](=O)[O-])CC2)cc1`, for which the IC50 in data set [1] was 5.32 µM; in data set [3], 1.57 µM. Moreover, the selectivity ratio in data set [2] worked out at 3.4.
Taken in the same sequence, the figures for `COc1ccc(N(CC(=O)NCCc2ccccc2)C(=O)CCl)cc1Cl` were 0.531 µM, 0.231 µM and 2.3.
`O=C(c1ccc([N+](=O)[O-])o1)N1CCN(C(c2ccccc2)c2ccccc2)CC1` returned an IC50 in data set [1] of 18.9 µM. In addition, the inhibition entry in the data set on BJeLR is “inactive”.
With `Cn1cc([N+](=O)[O-])c(C(=O)N2CCN(C(c3ccccc3)c3ccccc3)CC2)n1`, the inhibition result in the data set on BJeLR and in the data set on BJeH-LT was “inactive” throughout.
With `Cc1onc(C(=O)N2CCN(C(c3ccc(F)cc3)c3ccc(F)cc3)CC2)c1[N+](=O)[O-]`, the IC50 in data set [1] was 0.757 µM; in data set [3], 0.183 µM. In addition, the selectivity ratio in data set [2] came to 4.1.
Consider `Cn1ncc([N+](=O)[O-])c1C(=O)N1CCN(C(c2ccccc2)c2ccccc2)CC1`, for which the inhibition entry in the data set on BJeLR and in the data set with BJeH-LT was “inactive” throughout.
Regarding `CCC(=O)N1CCN(C(=O)c2noc(C)c2[N+](=O)[O-])CC1`, the inhibition result in the data set with BJeLR and in the data set with BJeH-LT was “inactive” throughout.
Regarding `COc1ccc(N(C(=O)CCl)C(C(=O)NCCc2ccccc2)c2nc(C)cs2)cc1Cl` (racemic), the IC50 was 19.8 µM in data set [1] and 8.26 µM in [3]. In addition, the selectivity ratio in [2] is 2.4.
Taken in the same sequence, the figures for `O=C(NCCc1ccccc1)C(c1cccs1)N(C(=O)CCl)c1cccc(Cl)c1` (racemic) were 0.331 µM, 0.156 µM and 2.1.
Taken in the same sequence, the figures for `COc1ccc(N(C(=O)CCl)C(C(=O)NCCc2ccccc2)C(C)C)cc1Cl` (racemic) were 1.3 µM, 0.895 µM and 1.5.
In the case of `Cc1ccc(C(=O)N2CCN(C(c3ccccc3)c3ccccc3)CC2)c([N+](=O)[O-])c1`, the inhibition result with BJeLR and in the data set with BJeH-LT was “inactive” each time.
Turning to `Cc1onc(C(=O)N2CCN(Cc3ccccc3)CC2)c1[N+](=O)[O-]`, the inhibition entry with BJeLR and in the data set on BJeH-LT was “inactive” in each case.
For the compound `Cc1onc(C(=O)NCCNC(c2ccccc2)c2ccccc2)c1[N+](=O)[O-]`, the inhibition result in the data set on BJeH-LT was “inactive”. This compound also came in with an IC50 in [3] of 21.6 µM.
In the data set with MEF, `C[C@H](CN1CCCC1)C(=O)c1ccc(C(F)(F)F)cc1` [LANPERISONE] showed an IC50 of 4 µM.
Take `COc1ccc(N(C(=O)CCl)C(C)(C)C(=O)NCCc2ccccc2)cc1Cl`: the IC50 in data set [1] is 0.127 µM; in [3] it was 0.058 µM. In addition, in data set [2], the selectivity ratio was determined as 2.2.
For `Cc1onc(C(=O)N2CCN(C(c3ccccc3)c3ccc(Cl)cc3)CC2)c1[N+](=O)[O-]` (racemic), in that order: 0.51 µM, 0.129 µM and 4.
Taken in the same sequence, the figures for `O=C(c1cc([N+](=O)[O-])ccn1)N1CCN(C(c2ccccc2)c2ccccc2)CC1` were 49.7 µM, 37.3 µM and 1.33.
For `COc1ccc(N(C(=O)CCl)C(C(=O)NCCc2ccccc2)c2cccs2)cc1` (racemic), in that order: 1.7 µM, 0.22 µM and 7.8.
Consider `Cc1onc(C(=O)N2CCN(C(c3ccccc3)c3ccccc3)CC2)c1[N+](=O)[O-]`, for which the IC50 in [1] came out at 4.97 µM; in data set [3], 1.03 µM. Besides, the selectivity ratio in data set [2] is 4.8.
In the case of `COc1ccc(N(C(=O)CCl)C(C(=O)NCn2nnc3ccccc32)c2cccs2)cc1Cl` (racemic), the values for the IC50 in data set [1] and in data set [3] were 0.242 µM and 0.102 µM, respectively.
As to `Cc1onc(C(=O)NCc2ccc(F)cc2)c1[N+](=O)[O-]`, the inhibition result in the data set on BJeLR and with BJeH-LT was “inactive” throughout.
